Drawing on ChEMBL document CHEMBL2417544, “Design, synthesis and biological evaluation of azithromycin glycosyl derivatives as potential antibacterial agents” (2013), this text covers Ratio and MIC80 for ten compounds.

In brackets after ≈: the same amount, converted by molar mass.

Common to all, as to format: functional
For assay [1], the system named is Streptococcus pneumoniae. In words: Ratio of erythromycin A MIC80 to compound MIC80 for Streptococcus pneumoniae 746. In outline:
(§1)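 Ratio of the reference macrolide's MIC80 (azithromycin or erythromycin A, tested in parallel) to the compound's MIC80. Both come from the same NCCLS broth dilution run: DMSO stocks serially diluted in medium, inoculated, 35 °C. MIC80 is the first well with about 80% lower growth than the drug-free control. Triplicate tests, means used.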

Assay [2] has as its system Streptococcus pneumoniae. The assay is described as follows: Ratio of azithromycin MIC80 to compound MIC80 for Streptococcus pneumoniae 943. The method in brief: as §1
For assay [3], the system named is Streptococcus pneumoniae. In words: Ratio of erythromycin A MIC80 to compound MIC80 for Streptococcus pneumoniae 943. The method in brief: as §1
Assay [4] has as its system Escherichia coli. In words: Antibacterial activity against Escherichia coli ATCC 25922 by standard dilution assay. In outline:
(§2)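 Broth dilution MIC per NCCLS guidance. Compounds dissolved in DMSO, serially diluted in growth medium, inoculated and incubated at 35 °C. MIC80 taken as the first well showing roughly 80% less growth than the drug-free well. Each test run three times; values are means of replicates.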

Assay [5] deals with Staphylococcus aureus. In words: Ratio of erythromycin A MIC80 to compound MIC80 for methicillin-susceptible Staphylococcus aureus MSSA-1. The method in brief: as §1
The subject of assay [6] is Escherichia coli. In words: Antibacterial activity against Escherichia coli 236 by standard dilution assay. The method in brief:
as §2

Assay [7] has as its system Streptococcus pyogenes. In words: Antibacterial activity against Streptococcus pyogenes 447 by standard dilution assay. In outline: as §2
Assay [8] deals with Streptococcus pneumoniae. In words: Antibacterial activity against Streptococcus pneumoniae 746 by standard dilution assay. In outline:
as §2

The test system of assay [9] is Staphylococcus aureus. In words: Antibacterial activity against Staphylococcus aureus ATCC 25923 by standard dilution assay. The method in brief:
(§3)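 Broth dilution MIC per NCCLS guidance. Compounds dissolved in DMSO, serially diluted in growth medium, inoculated and incubated at 35 °C. MIC80 read as the first well with about 80% less growth than the drug-free well. Erythromycin and azithromycin were run as positive controls. Each test was done three times, and values are means of the replicates.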

Assay [10] relates to Staphylococcus aureus. The assay is described as follows: Antibacterial activity against methicillin-resistant Staphylococcus aureus MRSA-1 by standard dilution assay. The method in brief: as §3
For assay [11], the system named is Staphylococcus aureus. In words: Antibacterial activity against methicillin-susceptible Staphylococcus aureus MSSA-1 by standard dilution assay. The method in brief:
as §3

In assay [12] the test system is Streptococcus pneumoniae. In words: Antibacterial activity against Streptococcus pneumoniae 943 by standard dilution assay. The method in brief:
as §2

Broadly, the MIC80 is an inhibitory concentration at the 80% level, which refers to growth in some studies and to a panel of isolates in others. For the compound `CC[C@H]1OC(=O)[C@H](C)[C@@H](O[C@H]2C[C@@](C)(OC)[C@@H](OC(=O)NCCO[C@@H]3O[C@H](CO)[C@@H](O)[C@H](O)[C@H]3O)[C@H](C)O2)[C@H](C)[C@@H](O[C@@H]2O[C@H](C)C[C@H](N(C)C)[C@H]2O)[C@](C)(O)C[C@@H](C)CN(C)[C@H](C)[C@H]2OC(=O)O[C@@]21C`, the Ratio in assay [1] turned out to be 8; in [2] it was 4; in assay [3] it was 8; in assay [5] it was 8. The MIC80 in assay [4] came to 128 µg/mL (≈ 125 µM); in assay [6], 64 µg/mL (≈ 62.5 µM); in assay [7], 16 µg/mL (≈ 15.6 µM); in [8], 2 µg/mL (≈ 1.95 µM); in assay [9], 8 µg/mL (≈ 7.81 µM); in assay [10], 16 µg/mL (≈ 15.6 µM). Besides, the MIC80 in assay [11] was found to be 2 µg/mL (≈ 1.95 µM); in assay [12], 1 µg/mL (≈ 0.976 µM).
On to `CC[C@H]1OC(=O)[C@H](C)[C@@H](O[C@H]2C[C@@](C)(OC)[C@@H](OC(=O)NCCO[C@@H]3O[C@H](CO)[C@H](O)[C@H](O)[C@H]3O)[C@H](C)O2)[C@H](C)[C@@H](O[C@@H]2O[C@H](C)C[C@H](N(C)C)[C@H]2O)[C@](C)(O)C[C@@H](C)CN(C)[C@H](C)[C@H]2OC(=O)O[C@@]21C`, for which the Ratio in [1] amounted to 8; in [2], 4; in assay [3] it was 8. Moreover, the MIC80 came to 128 µg/mL (≈ 125 µM) in assay [4]; 128 µg/mL (≈ 125 µM) in [6]; 64 µg/mL (≈ 62.5 µM) in assay [7]; 2 µg/mL (≈ 1.95 µM) in assay [8]; 32 µg/mL (≈ 31.2 µM) in assay [9]; 32 µg/mL (≈ 31.2 µM) in assay [10]. The MIC80 worked out at 4 µg/mL (≈ 3.91 µM) in [11] and 1 µg/mL (≈ 0.976 µM) in assay [12].
For `CC[C@H]1OC(=O)[C@H](C)[C@@H](O[C@H]2C[C@@](C)(OC)[C@@H](OC(=O)NCCO[C@@H]3O[C@H](CO)[C@@H](O)[C@H](O)[C@@H]3O)[C@H](C)O2)[C@H](C)[C@@H](O[C@@H]2O[C@H](C)C[C@H](N(C)C)[C@H]2O)[C@](C)(O)C[C@@H](C)CN(C)[C@H](C)[C@H]2OC(=O)O[C@@]21C`, the MIC80 in assay [4] is 128 µg/mL (≈ 125 µM); in assay [6], 64 µg/mL (≈ 62.5 µM); in assay [7], 32 µg/mL (≈ 31.2 µM); in assay [8], 4 µg/mL (≈ 3.91 µM); in assay [9] it was 8 µg/mL (≈ 7.81 µM); in assay [10], 8 µg/mL (≈ 7.81 µM). In addition, the MIC80 came out at 8 µg/mL (≈ 7.81 µM) in [11] and 4 µg/mL (≈ 3.91 µM) in assay [12].
As to `CC[C@H]1OC(=O)[C@H](C)[C@@H](O[C@H]2C[C@@](C)(OC)[C@@H](OC(=O)NCCO[C@@H]3OC[C@@H](O)[C@H](O)[C@H]3O)[C@H](C)O2)[C@H](C)[C@@H](O[C@@H]2O[C@H](C)C[C@H](N(C)C)[C@H]2O)[C@](C)(O)C[C@@H](C)CN(C)[C@H](C)[C@H]2OC(=O)O[C@@]21C`, the MIC80 in assay [4] was determined as 256 µg/mL (≈ 257 µM); in [6] it was 64 µg/mL (≈ 64.4 µM); in assay [7], 16 µg/mL (≈ 16.1 µM); in assay [8], 4 µg/mL (≈ 4.02 µM); in assay [9] it was 8 µg/mL (≈ 8.05 µM); in assay [10], 16 µg/mL (≈ 16.1 µM). For the same compound, the MIC80 in assay [11] amounted to 16 µg/mL (≈ 16.1 µM); in [12], 2 µg/mL (≈ 2.01 µM).
Regarding `CC[C@H]1OC(=O)[C@H](C)[C@@H](O[C@H]2C[C@@](C)(OC)[C@@H](OC(=O)NCCO[C@@H]3O[C@H](CO)[C@@H](O)[C@H]3O)[C@H](C)O2)[C@H](C)[C@@H](O[C@@H]2O[C@H](C)C[C@H](N(C)C)[C@H]2O)[C@](C)(O)C[C@@H](C)CN(C)[C@H](C)[C@H]2OC(=O)O[C@@]21C`, the MIC80 was found to be 128 µg/mL (≈ 129 µM) in assay [4]; 64 µg/mL (≈ 64.4 µM) in assay [6]; 64 µg/mL (≈ 64.4 µM) in assay [7]; 8 µg/mL (≈ 8.05 µM) in assay [8]; 4 µg/mL (≈ 4.02 µM) in assay [9]; 8 µg/mL (≈ 8.05 µM) in [10]. For the same compound, the results for the MIC80 in [11] and in assay [12] were 8 µg/mL (≈ 8.05 µM) and 4 µg/mL (≈ 4.02 µM), respectively.
Regarding `CC[C@H]1OC(=O)[C@H](C)[C@@H](O[C@H]2C[C@@](C)(OC)[C@@H](OC(=O)NCCO[C@@H]3O[C@@H](C)[C@H](O)[C@@H](O)[C@H]3O)[C@H](C)O2)[C@H](C)[C@@H](O[C@@H]2O[C@H](C)C[C@H](N(C)C)[C@H]2O)[C@](C)(O)C[C@@H](C)CN(C)[C@H](C)[C@H]2OC(=O)O[C@@]21C`, the MIC80 in [4] was found to be 128 µg/mL (≈ 127 µM); in assay [6] it was 128 µg/mL (≈ 127 µM); in assay [7], 64 µg/mL (≈ 63.5 µM); in assay [8], 8 µg/mL (≈ 7.93 µM); in assay [9], 16 µg/mL (≈ 15.9 µM); in [10], 8 µg/mL (≈ 7.93 µM). Also, the figures for the MIC80 in [11] and in [12] were 2 µg/mL (≈ 1.98 µM) and 4 µg/mL (≈ 3.97 µM), respectively. The Ratio in assay [5] is 8.
On to `CC[C@H]1OC(=O)[C@H](C)[C@@H](O[C@H]2C[C@@](C)(OC)[C@@H](OC(=O)NCCO[C@@H]3O[C@H](CO)[C@@H](O[C@H]4O[C@H](CO)[C@@H](O)[C@H](O)[C@H]4O)[C@H](O)[C@H]3O)[C@H](C)O2)[C@H](C)[C@@H](O[C@@H]2O[C@H](C)C[C@H](N(C)C)[C@H]2O)[C@](C)(O)C[C@@H](C)CN(C)[C@H](C)[C@H]2OC(=O)O[C@@]21C`, for which the MIC80 in [4] turned out to be 256 µg/mL (≈ 216 µM); in [6] it was 128 µg/mL (≈ 108 µM); in assay [7] it was 32 µg/mL (≈ 27 µM); in assay [8], 16 µg/mL (≈ 13.5 µM); in [9] it was 32 µg/mL (≈ 27 µM); in assay [10] it was 16 µg/mL (≈ 13.5 µM). Moreover, the results for the MIC80 in [11] and in assay [12] were 16 µg/mL (≈ 13.5 µM) and 8 µg/mL (≈ 6.74 µM), respectively.
For `CC[C@H]1OC(=O)[C@H](C)[C@@H](O[C@H]2C[C@@](C)(OC)[C@@H](OC(=O)NCCO[C@@H]3O[C@H](CO)[C@@H](O[C@@H]4O[C@H](CO)[C@@H](O)[C@H](O)[C@H]4O)[C@H](O)[C@H]3O)[C@H](C)O2)[C@H](C)[C@@H](O[C@@H]2O[C@H](C)C[C@H](N(C)C)[C@H]2O)[C@](C)(O)C[C@@H](C)CN(C)[C@H](C)[C@H]2OC(=O)O[C@@]21C`, the MIC80 came out at 256 µg/mL (≈ 216 µM) in assay [4]; 128 µg/mL (≈ 108 µM) in assay [6]; 64 µg/mL (≈ 53.9 µM) in assay [7]; 16 µg/mL (≈ 13.5 µM) in assay [8]; 16 µg/mL (≈ 13.5 µM) in assay [9]; 32 µg/mL (≈ 27 µM) in assay [10]. For the same compound, the figures for the MIC80 in assay [11] and in assay [12] were 32 µg/mL (≈ 27 µM) and 8 µg/mL (≈ 6.74 µM), respectively.
For the compound `CC[C@H]1OC(=O)[C@H](C)[C@@H](O[C@H]2C[C@@](C)(OC)[C@@H](O)[C@H](C)O2)[C@H](C)[C@@H](O[C@@H]2O[C@H](C)C[C@H](N(C)C)[C@H]2O)[C@](C)(O)C[C@@H](C)CN(C)[C@H](C)[C@@H](O)[C@]1(C)O` [AZITHROMYCIN], the MIC80 is 256 µg/mL (≈ 342 µM) in [4]; 256 µg/mL (≈ 342 µM) in assay [6]; 32 µg/mL (≈ 42.7 µM) in assay [7]; 8 µg/mL (≈ 10.7 µM) in [8]; 16 µg/mL (≈ 21.4 µM) in [9]; 16 µg/mL (≈ 21.4 µM) in [10]. The results for the MIC80 in [11] and in [12] were 2 µg/mL (≈ 2.67 µM) and 4 µg/mL (≈ 5.34 µM), respectively.
With `CC[C@H]1OC(=O)[C@H](C)[C@@H](O[C@H]2C[C@@](C)(OC)[C@@H](O)[C@H](C)O2)[C@H](C)[C@@H](O[C@@H]2O[C@H](C)C[C@H](N(C)C)[C@H]2O)[C@](C)(O)C[C@@H](C)C(=O)[C@H](C)[C@@H](O)[C@]1(C)O` [ERYTHROMYCIN], the MIC80 in [4] stood at 256 µg/mL (≈ 349 µM); in [6], 256 µg/mL (≈ 349 µM); in assay [7], 32 µg/mL (≈ 43.6 µM); in assay [8], 16 µg/mL (≈ 21.8 µM); in assay [9], 16 µg/mL (≈ 21.8 µM); in assay [10], 16 µg/mL (≈ 21.8 µM). For the same compound, the MIC80 in [11] was found to be 16 µg/mL (≈ 21.8 µM); in [12] it was 8 µg/mL (≈ 10.9 µM).
